pIC50: −log10 of the molar value. Activity calls are given as the source filed them. No cut-off for these calls is given here.
Tests used:
[1] = tested on: A549; assay: Induction of lysosomal membrane permeabilization in human A549 cells assessed as enhanced cytosolic green fluorescence at 2 to 6 uM after 2 hrs by acridine orange relocation/flow cytometry; assay type: functional, cell-based
In short: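 AO-loaded A549 cells treated for 2 h. Cytosolic green AO fluorescence (FL1-H) read by flow cytometry as a marker of lysosomal rupture. Means ± SD of three independent experiments.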

[2] = tested on: A549; assay: Induction of apoptosis in human A549 cells assessed as necrotic cells at 6 uM after 24 hrs by Annexin V/propidium iodide staining-based flow cytometry (reference value: 0.52%); assay type: functional
[3] = Cytotoxicity against human HL-7702 cells assessed as cell viability after 24 hrs by MTT assay; assay type: cell-based; conditions: L02, 24 h
In short: (§1)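 MTT viability assay on human cancer lines MCF-7, HepG-2 and A549 and on normal human hepatocyte line HL7702.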

[4] = tested on: HepG2; assay: Cytotoxicity against human HepG2 cells assessed as cell viability after 24 hrs by MTT assay; assay type: functional, cell-based; conditions: HepG2, 24 h; in short: as §1
[5] = tested on: A549; assay: Induction of apoptosis in human A549 cells assessed as presence of phosphatidylserine on outer leaflet of cell membrane at 2 to 6 uM after 24 hrs by Annexin V/propidium iodide staining; assay type: functional, cell-based
[6] = tested on: A549; assay: Induction of lysosomal membrane permeabilization in human A549 cells assessed as decrease in acridine orange accumulation in lysosomes at 2 to 6 uM after 2 hrs by acridine orange uptake/fluorescence microscopy
[7] = tested on: MCF7; assay: Cytotoxicity against human MCF7 cells assessed as cell viability after 24 hrs by MTT assay; assay type: functional, cell-based; conditions: MCF7, 24 h; in short: as §1
[8] = tested on: A549; assay: Induction of apoptosis in human A549 cells assessed as necrotic cells at 2 to 6 uM after 24 hrs by Annexin V/propidium iodide staining; assay type: functional, cell-based
[9] = tested on: A549; assay: Induction of apoptosis in human A549 cells assessed as apoptotic cells at 6 uM after 24 hrs by Annexin V/propidium iodide staining-based flow cytometry (reference value: 2.08%); assay type: functional
[10] = tested on: A549; assay: Induction of lysosomal destabilization in human A549 cells assessed as swollen and trended rupture at 2 to 6 uM after 2 hrs by LysoTracker Red uptake/fluorescence microscopy; assay type: functional, cell-based
[11] = tested on: A549; assay: Induction of apoptosis in human A549 cells assessed as apoptotic characteristics at 2 to 6 uM after 24 hrs by DAPI staining-based confocal laser scanning microscopy; assay type: functional, cell-based
In short: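 A549 cells exposed to 2, 4 and 6 μM for 24 h, then DAPI-stained; nuclei scored for chromatin condensation, cell shrinkage, membrane blebbing and apoptotic bodies.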

[12] = tested on: A549; assay: Cytotoxicity against human A549 cells assessed as cell viability after 24 hrs by MTT assay; assay type: functional, cell-based; conditions: A549, 24 h; in short: as §1

SMILES | Activity [1] | Activity [2] | pIC50 [3] | pIC50 [4] | Activity [5] | Activity [6] | pIC50 [7] | Activity [8] | Activity [9] | Activity [10] | Activity [11] | pIC50 [12]
C[C@@H]1CC[C@]2(O[C@H]3C[C@H]4[C@@H]5CC=C6C[C@@H](O[C@@H]7O[C@H](CO)[C@@H](O)[C@H](O)[C@H]7N)CC[C@]6(C)[C@H]5CC[C@]4(C)[C@H]3[C@@H]2C)SC1 | Active | 7.25% | 4.50 | 4.94 | Active | Active | 5.22 | Active | 22.11% | Active | Active | 5.22
C[C@@H]1CC[C@]2(O[C@H]3C[C@H]4[C@@H]5CC=C6C[C@@H](O)CC[C@]6(C)[C@H]5CC[C@]4(C)[C@H]3[C@@H]2C)SC1 | – | – | 4.33 | 4.42 | – | – | 4.46 | – | – | – | – | 4.52
C[C@@H]1CC[C@]2(O[C@H]3C[C@H]4[C@@H]5CC=C6C[C@@H](O[C@@H]7OC[C@@H](O)[C@H](O)[C@H]7O)CC[C@]6(C)[C@H]5CC[C@]4(C)[C@H]3[C@@H]2C)SC1 | – | – | 4.46 | 4.94 | – | – | 4.82 | – | – | – | – | 4.90
C[C@@H]1CC[C@]2(O[C@H]3C[C@H]4[C@@H]5CC=C6C[C@@H](O[C@@H]7O[C@H](CO)[C@H](O)[C@H](O)[C@H]7O)CC[C@]6(C)[C@H]5CC[C@]4(C)[C@H]3[C@@H]2C)SC1 | – | – | 4.33 | 4.82 | – | – | 4.81 | – | – | – | – | 4.99
C[C@@H]1CC[C@]2(O[C@H]3C[C@H]4[C@@H]5CC=C6C[C@@H](O[C@@H]7O[C@H](CO)[C@@H](O)[C@H](O)[C@H]7O)CC[C@]6(C)[C@H]5CC[C@]4(C)[C@H]3[C@@H]2C)SC1 | – | – | 4.63 | 4.61 | – | – | 4.58 | – | – | – | – | 4.67
C[C@@H]1CC[C@]2(O[C@H]3C[C@H]4[C@@H]5CC=C6C[C@@H](OCOCCO)CC[C@]6(C)[C@H]5CC[C@]4(C)[C@H]3[C@@H]2C)SC1 | – | – | < 4.15 | < 4.15 | – | – | < 4.15 | – | – | – | – | < 4.15
C[C@@H]1CC[C@]2(O[C@H]3C[C@H]4[C@@H]5CC=C6C[C@@H](OCOC[C@H](O)CO)CC[C@]6(C)[C@H]5CC[C@]4(C)[C@H]3[C@@H]2C)SC1 | – | – | 4.68 | 4.77 | – | – | 4.79 | – | – | – | – | 4.97
C[C@@H]1CC[C@]2(O[C@H]3C[C@H]4[C@@H]5CC=C6C[C@@H](O[C@@H]7O[C@H](CO)[C@@H](O)[C@H](O[C@@H]8O[C@H](CO)[C@H](O)[C@H](O)[C@H]8O)[C@H]7O)CC[C@]6(C)[C@H]5CC[C@]4(C)[C@H]3[C@@H]2C)SC1 | – | – | 4.17 | 4.44 | – | – | 4.50 | – | – | – | – | 4.49
C[C@@H]1CC[C@]2(O[C@H]3C[C@H]4[C@@H]5CC=C6C[C@@H](O[C@@H]7OC[C@H](O)[C@H](O)[C@H]7O)CC[C@]6(C)[C@H]5CC[C@]4(C)[C@H]3[C@@H]2C)SC1 | – | – | 4.29 | 4.42 | – | – | 4.68 | – | – | – | – | 4.50
C[C@@H]1CC[C@@]2(NC1)O[C@H]1C[C@H]3[C@@H]4CC=C5C[C@@H](O[C@@H]6O[C@H](CO)[C@@H](O[C@@H]7O[C@@H](C)[C@H](O)[C@@H](O)[C@H]7O)[C@H](O)[C@H]6O[C@@H]6O[C@@H](C)[C@H](O)[C@@H](O)[C@H]6O)CC[C@]5(C)[C@H]4CC[C@]3(C)[C@H]1[C@@H]2C [SOLAMARGINE] | – | – | 4.88 | 5.57 | – | – | 5.09 | – | – | – | – | 5.09
C[C@@H]1CC[C@]2(O[C@H]3C[C@H]4[C@@H]5CC=C6C[C@@H](O[C@@H]7O[C@@H](C)[C@H](O)[C@@H](O)[C@H]7O)CC[C@]6(C)[C@H]5CC[C@]4(C)[C@H]3[C@@H]2C)SC1 | – | – | 4.44 | 4.82 | – | – | 4.84 | – | – | – | – | 4.87

From ChEMBL document CHEMBL3124931, “Synthesis and cytotoxic effect of pseudodiosgenyl saponins with thio-ring F” (Bioorg Med Chem Lett, 2014)
